For 21 compounds, IC50 results are on record in ChEMBL document CHEMBL1152305, “Synthesis and ribonucleotide reductase inhibitory activity of thiosemicarbazones” (Bioorg Med Chem Lett, 2008).

A value given as a limit tells only on which side of the number the result lay.

This experiment can be described thus: Inhibition of human recombinant ribonucleotide reductase expressed in BL21 (DE3) bacteria assessed as conversion of [3H]CDP to [3H]dCDP. The method in brief:
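Recombinant human hRRM1 and hRRM2 subunits (BL21(DE3) expression, Ni(II) affinity purified) preincubated together with compound at room temperature 30 min, 1% v/v DMSO final. Phosphodiesterase dephosphorylation, HPLC radio-flow separation of cytidine/deoxycytidine. IC50 from nonlinear fit versus DMSO control; three tests in duplicate.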

With `Cc1ccccc1NC(=S)N/N=C/c1ccc(O)cc1`, the half-inhibitory concentration (IC50) amounted to 36.5 µM. Turning to `Cc1ccc(NC(=S)N/N=C/c2ccc(O)cc2)cc1`, the IC50 turned out to be 14.2 µM. For `Cc1cccc(NC(=S)N/N=C/c2ccc(O)cc2)c1`, the IC50 worked out at 30.4 µM.

For `NC(=O)NO` [HYDROXYUREA], the half-maximal inhibitory concentration (IC50) was 148 µM. As for `COc1ccccc1NC(=S)N/N=C/c1ccc(O)cc1`, the IC50 stood at 41.6 µM.

As to `Oc1ccc(/C=N/NC(=S)Nc2ccc(O)cc2)cc1`, the concentration for half-maximal inhibition (IC50) turned out to be 43.3 µM.

For `Oc1ccccc1/C=N/NC(=S)Nc1ccc(Cl)cc1`, the 50% inhibitory concentration (IC50) is over 500 µM.

For the compound `Oc1ccc(/C=N/NC(=S)Nc2ccccc2Cl)cc1`, the IC50 turned out to be 46.8 µM. In the case of `COc1cc(/C=N/NC(=S)Nc2ccccc2)ccc1O`, the IC50 was over 500 µM. For the compound `Oc1ccc(/C=N/NC(=S)Nc2cccc(O)c2)cc1`, the IC50 came to 28.6 µM.

`Oc1ccc(/C=N/NC(=S)Nc2ccccc2O)cc1`: the IC50 is 29.3 µM.

In the case of `NC(=S)N/N=C/c1ncccc1N` [TRIAPINE], the IC50 was 2.25 µM. Regarding `COc1cc(/C=N/NC(=S)Nc2ccc(Cl)cc2)ccc1O`, the IC50 was over 500 µM. Turning to `S=C(N/N=C/c1ccco1)Nc1ccc(Cl)cc1`, the 50% inhibitory concentration (IC50) is over 500 µM.

As to `Oc1ccc(/C=N/NC(=S)Nc2ccc(Cl)cc2)cc1`, the IC50 came to 287 µM. Turning to `Oc1ccc(/C=N/NC(=S)Nc2ccccc2)cc1`, the half-maximal inhibitory concentration (IC50) came out at 242 µM.

Turning to `S=C(N/N=C/c1cccs1)Nc1ccc(Cl)cc1`, the IC50 was over 500 µM. To `Oc1ccc(/C=N/NC(=S)Nc2cccc(Cl)c2)cc1` belongs 29.3 µM; to `Oc1ccccc1/C=N/NC(=S)Nc1ccccc1`, over 500 µM; to `O=[N+]([O-])c1ccccc1NC(=S)N/N=C/c1ccc(O)cc1`, 39.3 µM. As for `O=[N+]([O-])c1ccc(NC(=S)N/N=C/c2ccc(O)cc2)cc1`, the half-inhibitory concentration (IC50) came to 45.1 µM.
